Source: PubChem BioAssay (Sanford-Burnham Center for Chemical Genomics)
Rows were chosen to be rich in hits. Some 1.8% of all compounds tested hit in one or more screens of this group.
SKN-1 block – C. elegans SKN-1 inhibition; AID 624304; 0.49% of 360,000 active; C. elegans VP596 Pgst-4::GFP/RFP ratio, acrylamide-induced, 24 h; inhibition, % at 21.8 µM;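 active = interference check ratio from 0.5 to 1.5 plus GFP to RFP signal ratio inhibition reaching or exceeding a fixed threshold, cut at about 30% in these data, passing the limit was not always enough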
MLLE-PAM2 inh – blocks PAM2 peptide binding to the PABP1 MLLE domain | GST-MLLE / FITC-PAM2 fluorescence polarization | inhibition, % at 20 µM | 0.36% of 360,000 active | P11940; in the data active = inhibition above about 35%, passing the limit was not always enough;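 also: plate controls were DMSO wells with GST-MLLE for no effect and wells lacking GST-MLLE protein for full effect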
PABP polyA inh – PABP-poly(A) binding inhibition | P11940 | PABP-poly(A) RNA binding, fluorescence polarization | calls only at 35 µM | 1% of 290,000 active | AID 2014;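 also: calls also rest on retests at 20 µM and on dose response follow-up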
MT1-MMP act inh – MT1-MMP (human) activation inhibition. GFP/RFP ratio change, % at 20 µM. 0.061% of 360,000 active. P50281. HT1080 RFP-PRO-GFP cells, GFP/RFP ratio fluorescence, overnight; percent of plate control window, DMSO zero. AID 651647;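 active = GFP/RFP ratio change of at least 30% with cell ATP level not reduced by more than half and red fluorescence within 50% of control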
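Assay system – RFP-PRO-GFP reporter HT1080 cells · Compound dosing – single dose of 20 µM compound, 1% DMSO final · Incubation – overnight compound exposure at 37 °C · Measure – GFP/RFP fluorescence ratio · Benchmarks – DMSO wells and RFP-L50D-GFP cells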
eIF4H inh – inhibitors of RNA binding by human eIF4H | 0.94% of 290,000 active | inhibition, % at 35 µM | eIF4H fluorescence polarization binding assay;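 also: calls also rest on retests at 20 µM and on dose response follow-up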
* hit, by the source's call. Unless noted, no rule for the calls is given here.

For Cc1ccc(NC(=O)C2C3C=CC4(O3)C2C(=O)N(CCN2CCOCC2)C4C(=O)NC2CCCCC2)cc1C (stereo unspecified) the results were SKN-1 block 8, MLLE-PAM2 inh 8, PABP polyA inh inactive, MT1-MMP act inh -1 and eIF4H inh -20.
`O=C(Nc1cccnc1)c1cccs1` gave SKN-1 block 10, MLLE-PAM2 inh 0, PABP polyA inh inactive, MT1-MMP act inh 4 and eIF4H inh -12.
Screening COc1ccc(/C=C2\SC(=O)N(CCCC(=O)Nc3ccc(C(=O)O)cc3)C2=O)cc1 returned SKN-1 block 19, MLLE-PAM2 inh -5 and MT1-MMP act inh 2.
For CN(N=Nc1cccc([N+](=O)[O-])c1)c1ccccc1 the results were SKN-1 block 48*, MLLE-PAM2 inh 18, PABP polyA inh inactive, MT1-MMP act inh 1 and eIF4H inh -1.
O=C(Nc1cc(S(=O)(=O)N2CCCC2)ccc1OCC(F)(F)F)c1ccncc1 was read as SKN-1 block -10, MLLE-PAM2 inh 9 and MT1-MMP act inh 3.
Screening Cc1nc(C)c(C(=O)Nc2nc3c(C)cccc3s2)o1 returned SKN-1 block 8, MLLE-PAM2 inh -1, PABP polyA inh active, MT1-MMP act inh -5 and eIF4H inh 70*.
`CN(CCO)c1nc(N)c2c(N)nc3c(c2c1C#N)CC(=O)N3C1CCCC1` gave PABP polyA inh active and eIF4H inh inconclusive.
COc1ccc([N+](=O)[O-])cc1/C=N/NC(=O)CNC(=O)C(c1ccccc1)c1ccccc1 was read as SKN-1 block 0, MLLE-PAM2 inh -3, PABP polyA inh active, MT1-MMP act inh 5 and eIF4H inh 84*.
For N#CC1=C2N=C(N)c3c(sc4c3CCCCC4)N2C2=C(C(=O)CCC2)C1c1ccccc1 (stereo unspecified) the results were SKN-1 block -13, MLLE-PAM2 inh -11, PABP polyA inh inactive, MT1-MMP act inh -27 and eIF4H inh 50.
Screening N#CC1=C(N)OC2=C(CC/C2=C\c2ccccc2Cl)C1c1ccccc1Cl (stereo unspecified) returned SKN-1 block 7, MLLE-PAM2 inh 102, PABP polyA inh active, MT1-MMP act inh -32 and eIF4H inh 59.
For CC(=O)O/N=C/c1c(C)c(C=O)n2ccccc12 the results were SKN-1 block -6, MLLE-PAM2 inh -6, PABP polyA inh active, MT1-MMP act inh -5 and eIF4H inh 22.
CC1=CCC[C@@H]2[C@]3(CC/C(=C/CO)CO)CO[C@@]2(C1)[C@@H](O)C[C@H]3C was read as SKN-1 block 12, MLLE-PAM2 inh 6 and MT1-MMP act inh -4.
For Cc1cccc(N(C)S(=O)(=O)c2ccc(-c3cc(C)no3)s2)c1 the results were SKN-1 block -7, MLLE-PAM2 inh -3, PABP polyA inh inactive, MT1-MMP act inh 6 and eIF4H inh -8.
`CCCCc1cc(=O)oc2c(CN3CCCC3)c(O)ccc12` gave SKN-1 block 15, MLLE-PAM2 inh 4, PABP polyA inh inactive, MT1-MMP act inh 0 and eIF4H inh 22.
Screening O=C(COc1ccc2c(c1)OCO2)Nc1nncs1 returned SKN-1 block 4, MLLE-PAM2 inh 8, PABP polyA inh inactive, MT1-MMP act inh 1 and eIF4H inh -1.
`COc1ccc(-c2nc3c4ccccc4ccn3c2CC2CCCCC2)cc1OC` gave SKN-1 block 2, MLLE-PAM2 inh 0 and MT1-MMP act inh -6.
CC[C@@H]1CCC[C@@H](O)[C@@H](C)C(=O)O[C@H](C)[C@@H](C)C/C=C(C)/C(OC)=C\C(=O)N(C)C([C@@H](C)CC)C(=O)N(C)[C@@H](C(C)C)C(=O)N(C)[C@@H](COC)C(=O)N2CCC[C@H]2C(=O)N(C)[C@@H](C(C)C)C(=O)N2CCC[C@H]2C(=O)O1 (stereo partly specified) was read as SKN-1 block 44*, MLLE-PAM2 inh -4 and MT1-MMP act inh -20.
Screening CC1(C(=O)NS(=O)(=O)C2CC2)CCN(C(=O)c2ccc(F)cc2Cl)C1 (stereo unspecified) returned SKN-1 block -2, MLLE-PAM2 inh 5 and MT1-MMP act inh -2.
Screening COc1ccc(/C=C(/NC(=O)c2ccccc2)C(=O)N/N=C/c2ccncc2)c(OC)c1 returned SKN-1 block -7, MLLE-PAM2 inh -11, PABP polyA inh inactive, MT1-MMP act inh 1 and eIF4H inh active.
CC(C)(C)c1ccc(C(=O)Nc2ccc(S(N)(=O)=O)cc2)cc1 was read as SKN-1 block -2, MLLE-PAM2 inh 7, PABP polyA inh active, MT1-MMP act inh 3 and eIF4H inh 62*.
Screening O=C1CCN(Cc2cccnc2)CCN1[C@H](CO)Cc1ccccc1 returned SKN-1 block 10, MLLE-PAM2 inh -6, PABP polyA inh inactive, MT1-MMP act inh 6 and eIF4H inh -6.
Screening CCC(=O)Nc1sc2c(c1C(N)=O)CCN(Cc1ccccc1)C2 returned SKN-1 block 9, MLLE-PAM2 inh 3, PABP polyA inh active, MT1-MMP act inh -10 and eIF4H inh 96.
CN(Cc1ccccc1)C(=O)Cn1nnc(-c2ccccc2)c1COc1ccccc1 was read as SKN-1 block 3, MLLE-PAM2 inh 3 and MT1-MMP act inh 0.
Cc1ccc(Cl)c(N/C=C/C(=O)c2ccccc2)c1 was read as SKN-1 block 51*, MLLE-PAM2 inh 11, PABP polyA inh inactive, MT1-MMP act inh -6 and eIF4H inh -2.
Screening Nc1cc(=O)[nH]c(SCc2cccc3ccccc23)n1 returned SKN-1 block -4, MLLE-PAM2 inh 9, PABP polyA inh inactive, MT1-MMP act inh 1 and eIF4H inh 5.
O=C(Nc1cccc(S(=O)(=O)N2CCCC2)c1)[C@@H]1O[C@H](CO)[C@@H](O)[C@H]1O was read as SKN-1 block 8, MLLE-PAM2 inh -10 and MT1-MMP act inh 4.
For O=C(O)c1ccc2nc(-c3ccco3)c(-c3ccco3)nc2c1 the results were SKN-1 block 3, MLLE-PAM2 inh 50*, PABP polyA inh active, MT1-MMP act inh -3 and eIF4H inh 98*.
For Cc1c(N2C(=O)/C(=C/c3ccccc3)SC2=S)c(=O)n(-c2ccccc2)n1C the results were SKN-1 block 7, MLLE-PAM2 inh 24, PABP polyA inh inactive, MT1-MMP act inh 3 and eIF4H inh -4.
For CCN(CCCNC(=O)CC(C(=O)N1CCc2ccccc21)n1ccnc1)c1cccc(C)c1 (stereo unspecified) the results were SKN-1 block 38*, MLLE-PAM2 inh 10, PABP polyA inh inactive, MT1-MMP act inh -1 and eIF4H inh 3.
`CSc1nnc(-c2ccccc2)c(-c2ccccc2)n1` gave SKN-1 block 13, MLLE-PAM2 inh 9, PABP polyA inh inactive, MT1-MMP act inh -2 and eIF4H inh 5.
O=[N+]([O-])c1ccc(CSc2nc3ccccc3o2)cc1 was read as SKN-1 block 69*, MLLE-PAM2 inh 8, PABP polyA inh inactive, MT1-MMP act inh 4 and eIF4H inh -5.
`O=C(O)CNC(=O)/C(=C/c1ccco1)NC(=O)/C=C/c1ccccc1` gave SKN-1 block 4, MLLE-PAM2 inh -5, PABP polyA inh active, MT1-MMP act inh -2 and eIF4H inh 53*.
`CCCn1cnc2sc(CC)cc2c1=O` gave SKN-1 block 7, MLLE-PAM2 inh 4, PABP polyA inh inactive, MT1-MMP act inh 0 and eIF4H inh 58*.
